Laboratory results published in publication PMC3127012 (European Journal of Nuclear Medicine and Molecular Imaging, 2011).

Assay: Biodistribution: uptake of 111In-labelled peptides in normal tissues
Format: in vivo, mice
Method in brief: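 Female athymic BALB/c mice with s.c. A431-CCK2R (2 × 10^6 cells, left flank) and mock-transfected A431 (right flank) tumours, ~0.1–0.2 g after ~10 days; n = 5/group. 111In-DOTA-peptide (11 GBq/μmol, >95% radiochemical purity) injected into the tail vein. Blood and organs were dissected at 1 and 4 h p.i., weighed, and gamma-counted; %ID/g, mean ± SD. Blocking group: 1,000-fold molar excess of unlabelled peptide, dissected at 4 h.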

Molecule | tissue uptake (mouse, in vivo, iv, 370 kBq (0.03 nmol)) [%ID/g] | blood levels relative to the other peptides investigated (BALB/c nude mice, 111In-labelled peptide, 1 h p.i.)
CSCC[C@H](NC(=O)[C@H](Cc1c[nH]c2ccccc12)NC(=O)CNC(=O)[C@H](Cc1ccc(O)cc1)NC(=O)[C@H](C)NC(=O)[C@H](CCC(=O)O)NC(=O)[C@H](CCC(=O)O)NC(=O)[C@H](CCC(=O)O)NC(=O)[C@H](CCC(=O)O)NC(=O)[C@H](CCC(=O)O)NC(=O)[C@@H](CCC(=O)O)NC(=O)CN1CCN(CC(=O)O)CCN(CC(=O)O)CCN(CC(=O)O)CC1)C(=O)N[C@@H](CC(=O)O)C(=O)N[C@@H](Cc1ccccc1)C(N)=O [MG0] | > 48 | –
DOTA-Gly-Ser-Cys-(Glu-Ala-Tyr-Gly-Trp-Nle-Asp-Phe-NH2)2 [MGD5] | – | tenfold higher
